Data as given in ChEMBL document CHEMBL4411320, “Synthesis and anti-HCV activity of β-d-2'-deoxy-2'-α-chloro-2'-β-fluoro and β-d-2'-deoxy-2'-α-bromo-2'-β-fluoro nucleosides and their phosphoramidate prodrugs” (Bioorg Med Chem, 2019).

How the values were obtained:
[1] = test system: Huh-7; test: (§1) Cytotoxicity against human HuH7 cells assessed as reduction in rRNA levels after 5 days by RT-PCR analysis; type: cell-based; settings: huh-7, 120 h
Method in brief: (§2)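 Huh-7 cells carrying a genotype 1b subgenomic HCV replicon were exposed to compounds at concentrations […]. Total RNA was then extracted and amplified to quantify both replicon HCV RNA (antiviral read-out) and cellular ribosomal RNA (cytotoxicity read-out), in the same cultures at the same time.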

[2] = test system: CCRF-CEM; test: (§3) Cytotoxicity against human CEM cells after 6 days by trypan blue exclusion method; type: cell-based; settings: ccrf-cem, 144 h
[3] = test system: Vero; test: (§4) Cytotoxicity against African green monkey Vero cells after 3 days by hemocytometric method; type: cell-based; settings: chlorocebus sabaeus, vero, 72 h
[4] = test system: PBMC; test: (§5) Cytotoxicity against human PBMC after 6 days by trypan blue exclusion method; type: cell-based; settings: pbmc, 144 h
[5] = test system: Hepatitis C virus; test: Antiviral activity against HCV genotype 1b subgenomic replicon infected in human HuH7 clone B cells assessed as inhibition of viral RNA replication after 5 days by RT-PCR method; type: functional, organism-based, Hepacivirus hominis; settings: subtype 1b, Huh-7, 120 h; method in brief: as §2
[6] = as §4; type: cell-based; settings: chlorocebus sabaeus, Vero cells
[7] = as §1; type: cell-based, Huh-7; settings: HuH7 cells; method in brief: as §2
[8] = as §3; type: cell-based, CCRF-CEM; settings: CEM cells
[9] = as §5; type: cell-based; settings: PBMC

Structure (SMILES) | CC50 [1] [µM] | CC50 [2] [µM] | CC50 [3] [µM] | CC50 [4] [µM] | EC50 [5] [µM] | EC90 [5] [µM] | CC50 at 72 h [6] [µM] | CC50 at 120 h [7] [µM] | CC50 at 144 h [8] [µM] | CC50 at 144 h [9] [µM]
Nc1ccn([C@@H]2O[C@H](CO)[C@@H](O)[C@@]2(F)Cl)c(=O)n1 | 12 | 11 | 63 | 9.3 | > 10 |  |  |  |  | 
O=c1ccn([C@@H]2O[C@H](CO)[C@@H](O)[C@@]2(F)Cl)c(=O)[nH]1 | > 100 | > 100 | > 100 | > 100 | > 10 | > 10 |  |  |  | 
Nc1ncnc2c1ncn2[C@@H]1O[C@H](CO)[C@@H](O)[C@@]1(F)Cl | > 100 | > 100 | > 100 | > 100 | > 10 |  |  |  |  | 
Nc1nc2c(ncn2[C@@H]2O[C@H](CO)[C@@H](O)[C@@]2(F)Cl)c(=O)[nH]1 | > 100 | > 100 | > 100 | > 100 | > 10 | > 10 |  |  |  | 
CC(C)OC(=O)[C@H](C)N[P@](=O)(OC[C@H]1O[C@@H](n2cnc3c(=O)[nH]c(N)nc32)[C@](F)(Br)[C@@H]1O)Oc1ccccc1 | > 100 | > 100 | > 100 | > 100 | > 10 | > 10 |  |  |  | 
O=c1ccn([C@@H]2O[C@H](CO)[C@@H](O)[C@@]2(F)Br)c(=O)[nH]1 | > 100 | > 100 | > 100 | > 100 | > 10 | > 10 |  |  |  | 
Nc1nc2c(ncn2[C@@H]2O[C@H](CO)[C@@H](O)[C@@]2(F)Br)c(=O)[nH]1 | > 100 | > 100 | > 100 | > 100 | > 10 |  |  |  |  | 
Nc1ccn([C@@H]2O[C@H](CO)[C@@H](O)[C@@]2(F)Br)c(=O)n1 | 2.9 | 3.2 | 2.9 | > 100 | 5.1 | > 10 |  |  |  | 
Nc1ncnc2c1ncn2[C@@H]1O[C@H](CO)[C@@H](O)[C@@]1(F)Br | > 100 | > 100 | > 100 | > 100 | > 10 |  |  |  |  | 
CC(C)OC(=O)[C@H](C)NP(=O)(OC[C@H]1O[C@@H](n2cnc3c(N)ncnc32)[C@](F)(Br)[C@@H]1O)Oc1ccccc1 (mixture of isomers) | 6.9 | 29 | 71 | 19 | > 10 |  |  |  |  | 
CC(C)OC(=O)[C@H](C)NP(=O)(OC[C@H]1O[C@@H](n2ccc(=O)[nH]c2=O)[C@](F)(Cl)[C@@H]1O)Oc1ccccc1 (mixture of isomers) | 1.3 | 90 | > 100 | > 100 | 0.9 | 3.7 |  |  |  | 
CC(C)OC(=O)[C@H](C)NP(=O)(OC[C@H]1O[C@@H](n2cnc3c(N)ncnc32)[C@](F)(Cl)[C@@H]1O)Oc1ccccc1 (mixture of isomers) | 1.6 | 15 | > 100 | 26 | 2.7 | ≥ 10 |  |  |  | 
CC(C)OC(=O)[C@H](C)NP(=O)(OC[C@H]1O[C@@H](n2ccc(=O)[nH]c2=O)[C@](F)(Br)[C@@H]1O)Oc1ccccc1 (mixture of isomers) | 8 |  |  |  | 0.4 | 2 | > 100 |  |  | 
CC(C)OC(=O)[C@H](C)NP(=O)(OC[C@H]1O[C@@H](n2ccc(N)nc2=O)[C@](F)(Br)[C@@H]1O)Oc1ccccc1 (mixture of isomers) | 6.8 | > 100 | > 100 | > 100 | 2.4 | ≥ 10 |  |  |  | 
CC(C)OC(=O)[C@H](C)NP(=O)(OC[C@H]1O[C@@H](n2ccc(N)nc2=O)[C@](F)(Cl)[C@@H]1O)Oc1ccccc1 (mixture of isomers) | 23 | > 100 | > 100 | > 100 | 0.7 | 3.4 |  |  |  | 
CC(C)OC(=O)[C@H](C)NP(=O)(OC[C@H]1O[C@@H](n2cnc3c(=O)[nH]c(N)nc32)[C@](F)(Cl)[C@@H]1O)Oc1ccccc1 (mixture of isomers) | > 100 | 84 | > 100 | > 100 | > 10 |  |  |  |  | 
CC(C)OC(=O)[C@H](C)N[P@](=O)(OC[C@H]1O[C@@H](n2ccc(=O)[nH]c2=O)[C@](C)(F)[C@@H]1O)Oc1ccccc1 [SOFOSBUVIR] |  |  |  |  | 0.05 | 0.37 | > 100 | > 100 | > 100 | > 100
